As a reminder, the IC50 is the concentration that inhibits the measured activity by half. The MIC is the least concentration at which growth counts as inhibited. A lower MIC goes with a more susceptible organism.

≈ marks a conversion by molar mass, not a printed value.

Series [1] can be described thus: Toxicity in RBC assessed as hemolysis. To be noted: erythrocyte. It is filed as cell-based.
Series [2] in a line: inhibition of Escherichia coli FabH expressed in Escherichia coli BL21 (DE3) cells assessed as [3H]acetyl-CoA after 5 mins by liquid scintillation counting. Particulars: in the assay text read “after 25 mins” for “after 5 mins”. Put shortly:
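His-tagged E. coli FabH was expressed in kanamycin-selected culture in LB at 37 °C, induced with 0.5 mM IPTG for 4 h, then Ni–NTA purified. Reactions were run in 20 mM sodium phosphate, pH 7.0, with holo-ACP. They were stopped with ice-cold 50% TCA, the protein was pelleted, and ³H incorporation into product was read by liquid scintillation. Inhibitors were added from DMSO stock, final DMSO ≤2%.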

The test system of the next series is Bacillus subtilis. Put plainly: Antibacterial activity against Bacillus subtilis ATCC 530 after 24 hrs by MTT assay. Particulars: ATCC 530, 24 h. It is filed as functional. Put shortly: (§1)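 Seeded broth in nutrient broth from 24 h bacterial cultures on nutrient agar at 37 °C. Suspension adjusted with sterile saline to 1 × 10⁴–10⁵ CFU. Compounds and reference drugs twofold serially diluted to 100, 50, 25, 12.5, 6.25 … µg/mL. MIC determined by MTT method.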
(Tetrazolium dyes change colour on reduction, which living cells bring about.)

In the next series the test system is Staphylococcus aureus. The series can be described thus: Antibacterial activity against Staphylococcus aureus ATCC 25923 after 24 hrs by MTT assay. It is filed as functional. Particulars: ATCC 25923, 24 h. In a few lines: as §1
A further series relates to Pseudomonas aeruginosa. Put plainly: Antibacterial activity against Pseudomonas aeruginosa ATCC 27853 after 24 hrs by MTT assay. It counts as functional. To be noted: ATCC 27853, 24 h. In a few lines: as §1
Another series concerns Escherichia coli. Put plainly: Antibacterial activity against Escherichia coli ATCC 25922/35128 after 24 hrs by MTT assay. Particulars: ATCC 25922/35128, 24 h. It counts as functional. Put shortly: as §1
Series [3] can be described thus: inhibition of Escherichia coli FabH expressed in Escherichia coli BL21 (DE3) cells assessed as [3H]acetyl-CoA after 25 mins by liquid scintillation counting.

Regarding `Cc1ncc([N+](=O)[O-])n1Cc1nnc(-c2ccc(F)cc2)o1`, the LC30 in series [1] was more than 10000 µg/mL. Also, the IC50 in series [2] was determined as 18.6 µM. The MIC in the series on Bacillus subtilis turned out to be 12.5 µg/mL (≈ 41.2 µM); against Staphylococcus aureus, 25 µg/mL (≈ 82.4 µM); in the series with Pseudomonas aeruginosa, 25 µg/mL (≈ 82.4 µM); against Escherichia coli it was 12.5 µg/mL (≈ 41.2 µM).

Turning to `Cc1ncc([N+](=O)[O-])n1Cc1nnc(-c2ccc(Cl)cc2)o1`, the LC30 in series [1] is more than 10000 µg/mL. For the same molecule, the IC50 in series [2] was 28.3 µM. The MIC in the series with Bacillus subtilis came out at 12.5 µg/mL (≈ 39.1 µM); against Staphylococcus aureus it was 25 µg/mL (≈ 78.2 µM); in the series with Pseudomonas aeruginosa, 12.5 µg/mL (≈ 39.1 µM); against Escherichia coli, 12.5 µg/mL (≈ 39.1 µM).

Consider `Cc1ncc([N+](=O)[O-])n1Cc1nnc(-c2ccc(Br)cc2)o1`, for which, in series [1], the LC30 was more than 10000 µg/mL. Moreover, the half-maximal inhibitory concentration (IC50) in series [2] came to 43.8 µM. For the same molecule, the MIC against Bacillus subtilis came out at 12.5 µg/mL (≈ 34.3 µM); against Staphylococcus aureus it was 50 µg/mL (≈ 137 µM); in the series on Pseudomonas aeruginosa, 25 µg/mL (≈ 68.7 µM); against Escherichia coli, 25 µg/mL (≈ 68.7 µM).

Take `Cc1ncc([N+](=O)[O-])n1Cc1nnc(-c2cccc(F)c2)o1`: the MIC in the series with Bacillus subtilis, against Staphylococcus aureus, in the series with Pseudomonas aeruginosa and in the series on Escherichia coli was more than 100 µg/mL throughout.

For `Cc1ncc([N+](=O)[O-])n1Cc1nnc(-c2cccc(Br)c2)o1`, in series [1], the LC30 is more than 10000 µg/mL. Moreover, the IC50 in series [2] turned out to be 16.9 µM. Further, the MIC with Bacillus subtilis was found to be 6.25 µg/mL (≈ 17.2 µM); against Staphylococcus aureus, 25 µg/mL (≈ 68.7 µM); with Pseudomonas aeruginosa, 25 µg/mL (≈ 68.7 µM); in the series on Escherichia coli, 6.25 µg/mL (≈ 17.2 µM).

For the molecule `Cc1ncc([N+](=O)[O-])n1Cc1nnc(-c2ccc([N+](=O)[O-])cc2)o1`, in series [1], the LC30 was more than 10000 µg/mL. Further, the MIC with Bacillus subtilis stood at 25 µg/mL (≈ 75.7 µM); in the series with Staphylococcus aureus it was 25 µg/mL (≈ 75.7 µM); against Pseudomonas aeruginosa, 12.5 µg/mL (≈ 37.8 µM); in the series with Escherichia coli, 12.5 µg/mL (≈ 37.8 µM). The IC50 in series [3] is 40.5 µM.

Turning to `COc1cccc(-c2nnc(Cn3c([N+](=O)[O-])cnc3C)o2)c1`, the LC30 in series [1] was more than 10000 µg/mL. Further, the IC50 in series [2] was found to be 9.4 µM. Also, the MIC with Bacillus subtilis is 6.25 µg/mL (≈ 19.8 µM); in the series with Staphylococcus aureus it was 12.5 µg/mL (≈ 39.6 µM); in the series on Pseudomonas aeruginosa, 12.5 µg/mL (≈ 39.6 µM); in the series with Escherichia coli it was 12.5 µg/mL (≈ 39.6 µM).

Regarding `COc1ccccc1-c1nnc(Cn2c([N+](=O)[O-])cnc2C)o1`, the LC30 in series [1] is more than 10000 µg/mL. Also, in series [2], the IC50 was 4.3 µM. For the same molecule, the MIC is 1.56 µg/mL (≈ 4.95 µM) against Bacillus subtilis, 3.13 µg/mL (≈ 9.93 µM) against Staphylococcus aureus, 1.56 µg/mL (≈ 4.95 µM) against Pseudomonas aeruginosa and 1.56 µg/mL (≈ 4.95 µM) in the series with Escherichia coli.

Turning to `Cc1ccccc1-c1nnc(Cn2c([N+](=O)[O-])cnc2C)o1`, the LC30 in series [1] is more than 10000 µg/mL. Besides, the MIC with Bacillus subtilis is 1.56 µg/mL (≈ 5.21 µM); with Staphylococcus aureus, 6.25 µg/mL (≈ 20.9 µM); in the series with Pseudomonas aeruginosa it was 3.13 µg/mL (≈ 10.5 µM); against Escherichia coli, 1.56 µg/mL (≈ 5.21 µM). Also, the IC50 in series [3] worked out at 5.1 µM.

Consider `Cc1ncc([N+](=O)[O-])n1Cc1nnc(Cc2ccc(F)cc2)o1`, for which the MIC came to 50 µg/mL (≈ 158 µM) with Bacillus subtilis, 25 µg/mL (≈ 78.8 µM) in the series on Staphylococcus aureus, 12.5 µg/mL (≈ 39.4 µM) in the series on Pseudomonas aeruginosa and 25 µg/mL (≈ 78.8 µM) against Escherichia coli.

In the case of `Cc1ncc([N+](=O)[O-])n1Cc1nnc(Cc2ccc(Cl)cc2)o1`, the MIC with Bacillus subtilis came to 50 µg/mL (≈ 150 µM); against Staphylococcus aureus, 25 µg/mL (≈ 74.9 µM); against Pseudomonas aeruginosa, 12.5 µg/mL (≈ 37.5 µM); against Escherichia coli it was 50 µg/mL (≈ 150 µM).

For `Cc1ncc([N+](=O)[O-])n1Cc1nnc(Cc2ccc(Br)cc2)o1`, the minimal inhibitory concentration (MIC) was found to be 50 µg/mL (≈ 132 µM) in the series with Bacillus subtilis, 50 µg/mL (≈ 132 µM) against Staphylococcus aureus, 25 µg/mL (≈ 66.1 µM) in the series on Pseudomonas aeruginosa and 50 µg/mL (≈ 132 µM) in the series with Escherichia coli.

As to `Cc1ncc([N+](=O)[O-])n1Cc1nnc(Cc2cccc(F)c2)o1`, the MIC against Bacillus subtilis, with Staphylococcus aureus, against Pseudomonas aeruginosa and with Escherichia coli was more than 100 µg/mL in each case.

With `Cc1ncc([N+](=O)[O-])n1Cc1nnc(Cc2cccc(Br)c2)o1`, the MIC was determined as 25 µg/mL (≈ 66.1 µM) in the series with Bacillus subtilis, 50 µg/mL (≈ 132 µM) against Staphylococcus aureus, 6.25 µg/mL (≈ 16.5 µM) against Pseudomonas aeruginosa and 25 µg/mL (≈ 66.1 µM) against Escherichia coli.

Take `Cc1ncc([N+](=O)[O-])n1Cc1nnc(Cc2ccc([N+](=O)[O-])cc2)o1`: the minimal inhibitory concentration (MIC) was 25 µg/mL (≈ 72.6 µM) against Bacillus subtilis, 50 µg/mL (≈ 145 µM) with Staphylococcus aureus, 25 µg/mL (≈ 72.6 µM) in the series with Pseudomonas aeruginosa and 25 µg/mL (≈ 72.6 µM) in the series with Escherichia coli.

With `COc1cccc(Cc2nnc(Cn3c([N+](=O)[O-])cnc3C)o2)c1`, the MIC against Bacillus subtilis is 25 µg/mL (≈ 75.9 µM); against Staphylococcus aureus it was 50 µg/mL (≈ 152 µM); in the series on Pseudomonas aeruginosa, 12.5 µg/mL (≈ 38 µM); against Escherichia coli it was 25 µg/mL (≈ 75.9 µM).

For `COc1ccccc1Cc1nnc(Cn2c([N+](=O)[O-])cnc2C)o1`, the MIC in the series with Bacillus subtilis stood at 25 µg/mL (≈ 75.9 µM); in the series with Staphylococcus aureus it was 25 µg/mL (≈ 75.9 µM); with Pseudomonas aeruginosa, 12.5 µg/mL (≈ 38 µM); in the series on Escherichia coli, 50 µg/mL (≈ 152 µM).

As to `Cc1ccccc1Cc1nnc(Cn2c([N+](=O)[O-])cnc2C)o1`, the MIC against Bacillus subtilis was determined as 50 µg/mL (≈ 160 µM); with Staphylococcus aureus it was 25 µg/mL (≈ 79.8 µM); against Pseudomonas aeruginosa, 25 µg/mL (≈ 79.8 µM); against Escherichia coli, 12.5 µg/mL (≈ 39.9 µM).

Take `NC[C@H]1O[C@H](O[C@H]2[C@H](O)[C@@H](O[C@H]3O[C@H](CO)[C@@H](O)[C@H](N)[C@H]3O)[C@H](N)C[C@@H]2N)[C@H](O)[C@@H](O)[C@@H]1O` [KANAMYCIN]: the MIC against Bacillus subtilis is 1.56 µg/mL (≈ 3.22 µM); against Staphylococcus aureus, 1.56 µg/mL (≈ 3.22 µM); against Pseudomonas aeruginosa, 3.13 µg/mL (≈ 6.46 µM); in the series with Escherichia coli, 3.13 µg/mL (≈ 6.46 µM).

Source of the values: ChEMBL document CHEMBL2046408, “Design, synthesis and antimicrobial activities of nitroimidazole derivatives containing 1,3,4-oxadiazole scaffold as FabH inhibitors” (Bioorg Med Chem, 2012).
